# Measurements published in PMC2888972 (Molecular cancer therapeutics, 2009).
# Read-outs that look alike come from different tables or passages of the source.
# Legend:
# [1] = test system: WP2 uvrA; test: Bacterial mutation
# [2] = test system: TA1535; test: Bacterial mutation
# [3] = test system: TA98; test: Bacterial mutation
# [4] = test system: TA100; test: Bacterial mutation
# [5] = test system: RTC 91696 normal cultures; test: Apoptosis assay; format: cell-based, human; details: maximum 72-hour treatment time and 12.5-µmol/L concentration
# Method in brief: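 Floating cells from the medium are pooled with trypsinised adherent cells, pelleted, and stained with Annexin-V-FITC and PI (Vybrant kit #3). Flow cytometry uses 488 nm excitation and 530/575 nm emission. Cultures are at passage 3, in MEMα with EGF 10 ng/mL, hydrocortisone 5 µg/mL, insulin/transferrin/selenous acid 6.35 µg/mL each, 10% FBS and pen/strep. The apoptotic-quadrant percentage comes from four replicate experiments.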
# [6] = test system: 786-O cancer; test: Growth inhibition assay; format: cell-based, human; details: for efficacy (maximum growth inhibition observed): 48 h, 1 to 12.5 µmol/L
# Method in brief: (§1)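 Stock is 0.01 mol/L in DMSO, kept at −20°C under subdued light. Cells get 1–12.5 µmol/L or equal-volume DMSO, in triplicate, for 48 h. Growth index is mean treated OD over mean control OD, plotted against concentration. Maximal inhibition comes by nonlinear regression from plots of 2–3 independent experiments.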
# [7] = test system: NF-κB transcriptional activity; test: NF-κB luciferase reporter assay in Caki-1; format: cell-based, human
# [8] = animal models; cited from earlier work
# [9] = test system: livers of SHetA2-treated mice; details: previous xenograft model; cited from earlier work
# [10] = test system: Caki-1 cancer; test: Cell cycle analysis; format: cell-based, human; details: 10 µmol/L, 24 h
# [11] = test system: A498 cancer cell line xenograft; test: A498 xenograft model; format: in vivo; details: 20, 40, or 60 mg/kg/day; data not shown
# [12] = test system: E-Cadherin mRNA; test: Real-time rtPCR of E-Cadherin in Caki-1 cultures; format: cell-based, human
# Method in brief: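 RNA comes from frozen cell pellets (RNeasy). TaqMan real-time PCR for E-Cadherin and 18S is run in triplicate reactions. Expression is normalised to 18S by ΔΔCt and set relative to solvent-only control cultures at each dose or time point. Three independent experiments.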
# [13] = test system: Caki-1 renal cancer xenografts; test: Caki-1 renal cancer xenograft; details: for tumor-related deaths: 4 in untreated control group
# [14] = test system: five bacterial strains; test: Bacterial mutation
# [15] = test system: normal HK-2 cell lines; test: Cell cycle analysis; format: cell-based, human; details: 10 µmol/L, 24 h
# [16] = test system: HK-2 normal; test: Growth inhibition assay; format: cell-based, human; details: 48 h; for efficacy (maximum growth inhibition observed): 1 to 12.5 µmol/L; for EC50: read-out: potency (EC50, concentration needed to induce half maximal efficacy)
# Method in brief: as §1
# [17] = test system: mouse embryos; details: animal models; cited from earlier work
# [18] = test system: Caki-1 cancer cell line; test: Apoptosis assay; format: cell-based, human; details: 10 µmol/L SHetA2, Annexin-V-FITC/PI
# [19] = test system: PARP-1 and Caspase 3; test: Western blot, PARP-1 and Caspase 3 cleavage; format: cell-based, human; details: Caki-1 cultures, 10 µmol/L
# Method in brief: (§2)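 Lysis is in CytoBuster with protease inhibitor cocktail. 100 µg protein is resolved by SDS-PAGE and blotted to nitrocellulose. Blots are probed with mouse monoclonals (Cyclin D1, PARP-1, Caspase 3), then HRP secondary with luminol detection. Stripped blots are reprobed for β-actin or GAPDH as loading control. Solvent-only DMSO cultures serve as control.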
# [20] = test system: Caki-1 cancer; test: Growth inhibition assay; format: cell-based, human; details: for efficacy (maximum growth inhibition observed): 1 to 12.5 µmol/L; for EC50: read-out: potency (EC50, concentration needed to induce half maximal efficacy)
# Method in brief: as §1
# [21] = test system: TA1537; test: Bacterial mutation
# [22] = test system: Cyclin D1; test: Western blot, Cyclin D1; format: cell-based, human; details: SHetA2 treatment
# Method in brief: as §2
# [23] = test system: RTC91696 normal; test: Growth inhibition assay; format: cell-based, human; details: 48 h; for EC50: read-out: potency (EC50, concentration needed to induce half maximal efficacy); for efficacy (maximum growth inhibition observed): 1 to 12.5 µmol/L
# [24] = positive control 0.5 µg/plate, −S9
# [25] = 1.58 µg/plate (0.004 µmol/L), +S9
# [26] = 1.58 µg/plate (0.004 µmol/L), −S9
# [27] = 5.0 µg/plate (0.012 µmol/L), +S9
# [28] = 15.8 µg/plate (0.039 µmol/L), +S9
# [29] = 50 µg/plate (0.125 µmol/L), +S9
# [30] = 50 µg/plate (0.125 µmol/L), −S9
# [31] = 158 µg/plate (0.393 µmol/L), +S9
# [32] = 158 µg/plate (0.393 µmol/L), −S9
# [33] = 500 µg/plate (1.245 µmol/L), +S9
# [34] = 500 µg/plate (1.245 µmol/L), −S9
# [35] = 1581 µg/plate (3.937 µmol/L), +S9
# [36] = 1581 µg/plate (3.937 µmol/L), −S9
# [37] = 5000 µg/plate (12.452 µmol/L), +S9
# [38] = 5000 µg/plate (12.452 µmol/L), −S9
# [39] = RTC91696 normal, single experiments
compound,measurement,setting,value
"Nc1ccc2cc3ccccc3cc2c1 [2AA, reference compound]","number of revertant colonies, Mean",[1]; [24],594
same,"number of revertant colonies, Mean","[1]; positive control 15 µg/plate, +S9",145
same,"number of revertant colonies, Mean","[2]; positive control 5 µg/plate, +S9",324
"O=[N+]([O-])c1ccc2c(c1)Cc1ccccc1-2 [2NF, reference compound]","number of revertant colonies, Mean","[3]; positive control 1 µg/plate, −S9",108
"[N-]=[N+]=[N-].[Na+] [NaAZ, reference compound]","number of revertant colonies, Mean",[4]; [24],511
same,"number of revertant colonies, Mean",[2]; [24],304
CC1(C)CC(C)(C)c2cc(NC(=S)Nc3ccc([N+](=O)[O-])cc3)ccc2S1 [SHetA2],induction of apoptosis in normal cells,[5],did not induce apoptosis
same,"number of revertant colonies, Mean",[4]; [25],136
same,"number of revertant colonies, Mean",[4]; [26],136
same,"number of revertant colonies, Mean",[4]; [27],124
same,"number of revertant colonies, Mean",[4]; [28],171
same,efficacy (maximum growth inhibition observed),[6],72.00% ± 5.06%
same,time to inhibition of NF-κB activity,[7]; 10 µmol/L SHetA2,≤ 30 min
same,tumor necrosis factor α induced NF-κB transcriptional activity,"[7]; 10 µmol/L SHetA2, 20 ng/mL TNFα, 4 or 8 h",significantly inhibited
same,skin irritancy,[8],did not induce skin irritancy or teratogenicity
same,"liver damage (necrosis, fatty changes, inflammation in portal tracts)",[9],no liver damage
same,"number of revertant colonies, Mean",[1]; [29],27
same,"number of revertant colonies, Mean",[1]; [30],17
same,"number of revertant colonies, Mean",[1]; [31],18
same,"number of revertant colonies, Mean",[1]; [32],14
same,"number of revertant colonies, Mean",[1]; [33],22
same,"number of revertant colonies, Mean",[1]; [34],18
same,"number of revertant colonies, Mean",[1]; [35],17
same,"number of revertant colonies, Mean",[1]; [36],10
same,"number of revertant colonies, Mean",[1]; [37],13
same,"number of revertant colonies, Mean",[1]; [38],12
same,percentages of cells in the G0-G1 phase of the cell cycle,[10],increased the percentages of cells in the G0-G1 phase
same,sensitivity of A498 xenograft,[11],did not exhibit significant sensitivity
same,time to upregulation of E-Cadherin mRNA,[12],≤ 1 h
same,induction of E-Cadherin steady-state mRNA,[12]; 4 hours of treatment,20 fold
same,induction of E-Cadherin steady-state mRNA,[12]; 24 hours of treatment,60 fold
same,tumor-related deaths,[13]; 20 mg/kg/day oral,3
same,tumor-related deaths,[13]; 40 mg/kg/day oral,6
same,maximal growth inhibition of xenograft tumors,"[13]; 60 mg/kg/day oral for 30 days, day 34 (23rd day of treatment)",36%
same,tumor-related deaths,[13]; 60 mg/kg/day oral,6
same,body weight of the animals compared with the control group,"[13]; 20, 40, 60 mg/kg/day oral for 30 days",None of the treatment concentrations altered the body weight
same,reduction of xenograft tumor sizes,[13]; 20 and 40 mg/kg/day oral for 30 days,not statistically significant
same,mutagenicity of metabolites (number of revertant colonies),[14]; preincubation with S9 microsomal fractions,no effect on the number of revertant colonies
same,mutagenicity (increase in revertant colony counts),[14]; without S9,neither SHetA2 nor SHetA3 induced substantial increases in the revertant colony counts
same,percentages of cells in the G0-G1 phase of the cell cycle,[15],increased the percentages of cells in the G0-G1 phase
same,"number of revertant colonies, Mean",[2]; [29],15
same,"number of revertant colonies, Mean",[2]; [30],19
same,"number of revertant colonies, Mean",[2]; [31],20
same,"number of revertant colonies, Mean",[2]; [32],26
same,"number of revertant colonies, Mean",[2]; [33],22
same,"number of revertant colonies, Mean",[2]; [34],18
same,"number of revertant colonies, Mean",[2]; [35],19
same,"number of revertant colonies, Mean",[2]; [36],21
same,"number of revertant colonies, Mean",[2]; [37],22
same,"number of revertant colonies, Mean",[2]; [38],16
same,"number of revertant colonies, Mean",[3]; [25],48
same,"number of revertant colonies, Mean",[3]; [26],16
same,"number of revertant colonies, Mean",[3]; [27],45
same,"number of revertant colonies, Mean",[3]; [28],52
same,"number of revertant colonies, Mean",[3]; [29],49
same,"number of revertant colonies, Mean",[3]; [31],12
same,efficacy (maximum growth inhibition observed),[16]; HK-2 normal,51.02% ± 7.07%
same,EC50,[16]; Homo sapiens,4.5 ± 0.28 µM
same,teratogenicity,[17],did not induce skin irritancy or teratogenicity
same,percentage of cells in the quadrant corresponding to apoptosis,[18],increased the percentage of Caki-1 cancer cells
same,time to cleavage of PARP-1 and Caspase 3,[19],≤ 16 h
same,efficacy (maximum growth inhibition observed),"[20]; Caki-1 cancer, 48 h",84.40% ± 3.86%
same,EC50,"[20]; Homo sapiens, CAKI-1, 48 h",4.93 ± 0.22 µM
same,"number of revertant colonies, Mean",[21]; [25],23
same,"number of revertant colonies, Mean",[21]; [26],9
same,"number of revertant colonies, Mean",[21]; [27],21
same,"number of revertant colonies, Mean",[21]; [28],21
same,time to decreased expression of Cyclin D1,[22],≤ 1 h
same,EC50,[23]; Homo sapiens,4.57 ± 0.49 µM
same,efficacy (maximum growth inhibition observed),[23]; [39],36.84% ± 6.80%
CCOC(=O)c1ccc(NC(=O)Nc2ccc3c(c2)C(C)(C)CC(C)(C)S3)cc1 [SHetA4],efficacy (maximum growth inhibition observed),[6],45.04% ± 4.80%
same,EC50,"[6]; read-out: potency (EC50, concentration needed to induce half maximal efficacy), 48 h",2.56 ± 0.34 µM
same,efficacy (maximum growth inhibition observed),[16]; HK-2 normal,26.35% ± 0.80%
same,EC50,[16]; HK-2 normal,5.19 ± 0.25 µM
same,efficacy (maximum growth inhibition observed),"[20]; Caki-1 cancer, 48 h",68.92% ± 6.94%
same,EC50,"[20]; Caki-1 cancer, 48 h",5.07 ± 0.15 µM
same,efficacy (maximum growth inhibition observed),[23]; [39],39.67% ± 2.52%
same,EC50,[23]; [39],7.55 ± 0.51 µM
